CHO parental Ca: signal in parental CHO cells, OX1R antagonist counter-screen; parental CHO-K1, ATP-induced calcium, Fluo-8 fluorescence; inhibition, % at 5.6 µM; actives 0.63% (n = 330,000);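 active = inhibition above that plate's mean sample inhibition plus 3 SD, cut at about 26% in these data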
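Material: Parental CHO cells | Reagent: ATP | Compound dosing: Single nominal dose of 5.6 µM per compound | Detection: Intracellular calcium via Fluo-8 no-wash fluorescent dye | Read-out: % inhibition of ATP-induced calcium mobilization | Benchmarks: Low control ATP plus DMSO, high control DMSO only | Replicates: Singlicate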
OX1R antag-1: blocks the human orexin 1 receptor. O43613. CHO/OX1R cells, Fluo-8 calcium fluorescence, orexin A. inhibition, % at 5 µM. actives 0.43% (n = 330,000);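 active = inhibition above its plate's threshold, mean inhibition of all tested compounds on the plate plus 3 SD, cut at about 37% in these data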
OX1R antag-2: OX1R (human) antagonism; O43613; OX1R-expressing cells, FRET antagonist read-out; inhibition, % at 6.6 µM; actives 1.8% (n = 330,000); AID 485270; in the data active = inhibition mostly above about 38%, no sharp cut-off; inactive = mostly below about 40%
GalR3 antagonist: antagonists of human GalR3 | O60755 | HEK293 GalR3-CNG cAMP membrane potential fluorescence; galR3 body fused to GalR1 C-terminus | inhibition, % at 3 µM | actives 0.44% (n = 360,000);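 active = inhibition above the screen-wide average plus 3 SD, cut at about 13% in these data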;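 note: forskolin and galanin both at EC90 stimulate the cells; cAMP rise reported by CNG channel membrane potential dye signal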
Target sequence (O60755 1-299 limits assumed): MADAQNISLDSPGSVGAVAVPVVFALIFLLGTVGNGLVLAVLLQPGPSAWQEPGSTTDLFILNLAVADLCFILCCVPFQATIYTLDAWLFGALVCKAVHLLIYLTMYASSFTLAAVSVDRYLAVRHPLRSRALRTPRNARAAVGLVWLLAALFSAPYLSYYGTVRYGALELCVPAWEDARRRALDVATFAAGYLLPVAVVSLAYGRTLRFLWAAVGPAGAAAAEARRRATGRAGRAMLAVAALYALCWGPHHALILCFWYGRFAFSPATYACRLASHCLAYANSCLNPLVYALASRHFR
GPR7 antagonist: blocks human GPR7 receptor signaling; P48145; GPR7-expressing cells, fluorescence antagonist assay; inhibition, % at 4.4 µM; actives 1.1% (n = 290,000); AID 1861; in the data active = inhibition above about 16%, passing the limit was not always enough;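 note: cells stimulated with the agonist NPW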
Target sequence (P48145 whole entry, looked up): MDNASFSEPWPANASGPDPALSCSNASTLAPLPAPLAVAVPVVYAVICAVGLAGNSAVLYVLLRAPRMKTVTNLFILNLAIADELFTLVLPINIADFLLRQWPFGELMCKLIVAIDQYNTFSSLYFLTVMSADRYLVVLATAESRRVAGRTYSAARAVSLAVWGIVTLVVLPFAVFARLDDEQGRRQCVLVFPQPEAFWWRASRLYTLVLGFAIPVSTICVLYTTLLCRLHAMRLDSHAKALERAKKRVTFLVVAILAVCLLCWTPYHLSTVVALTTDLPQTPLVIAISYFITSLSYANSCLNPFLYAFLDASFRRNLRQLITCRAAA
Each line names hits and unclear results; the compound was inactive in the other large screens. This is a sample that favours compounds with a hit; in the whole collection about 3.1% have one here.

C=CCCCCCCCCc1nc(SCC(C)=O)n[nH]1	GPR7 antagonist 20.3
CC(=O)N1CCN(c2ccc([N+](=O)[O-])c(NCc3cccnc3)c2)CC1	OX1R antag-2 42.2
CN(NS(=O)(=O)c1ccc(Br)cc1)c1nc(C(F)(F)F)nc2ccccc12	OX1R antag-2 63
O=C(NCCCO)/C(=C/c1ccc(-c2cccc([N+](=O)[O-])c2)o1)NC(=O)c1ccccc1	OX1R antag-2 51
COc1ccc(N2CCN(C(=O)c3cccc(S(=O)(=O)N4CCCc5ccccc54)c3)CC2)cc1	none (no result: GPR7 antagonist)
FC(F)(F)c1nc2nc(Cl)c(Cl)nc2[nH]1	none (no result: CHO parental Ca, OX1R antag-1, OX1R antag-2, GPR7 antagonist)
COc1ccc([C@H]2CC(=O)C=C(c3ccnc4ccc(Cl)cc34)C2)cc1	none (no result: GPR7 antagonist)
O=C(CCN1C(=O)/C(=C/c2ccccc2)SC1=S)NC1CCS(=O)(=O)C1 (stereo not drawn)	none
O=C(Cn1nc(-c2ccc3c(c2)OCCO3)ccc1=O)Nc1ccc(-n2cnnn2)cc1	CHO parental Ca 29.2
COc1ccc(CN(Cc2ccccn2)C(=O)CN2C(=O)COc3ccccc32)cc1	none (no result: GalR3 antagonist)
COC(=O)C1=C(C)N(Cc2cccc(C(F)(F)F)c2)C(=NCc2ccc3c(c2)OCO3)NC1c1cccc(F)c1 (stereo not drawn)	none (no result: CHO parental Ca, OX1R antag-1, OX1R antag-2, GPR7 antagonist)
CCN(CC)c1ccc2cc(C=O)c(=O)oc2c1	CHO parental Ca 49.5, OX1R antag-2 115.7
COc1ccc(S(=O)(=O)N2CCCOC2CNC(=O)C(=O)NCCCN2CCOCC2)cc1C (stereo not drawn)	none
CN(CCCC(=O)NCc1ccc2c(c1)OCO2)S(=O)(=O)c1ccc([N+](=O)[O-])cc1	OX1R antag-2 66
CCN1C(=O)[C@@H]2[C@@H](c3ccc(-c4cc(C(C)=O)cs4)cc3)N3CCC[C@@]3(C(=O)OC)[C@@H]2C1=O	none (no result: CHO parental Ca, OX1R antag-1, OX1R antag-2, GPR7 antagonist)
CCN1CCN(C(=O)c2cc3cc([N+](=O)[O-])ccc3oc2=O)CC1	none
COc1ccc(CS(=O)(=O)c2ncn[nH]2)cc1	none
COc1ccc(-n2nc3cc(N)c(Br)cc3n2)cc1	OX1R antag-2 43.3
O=C(OCc1cccc([N+](=O)[O-])c1)c1cc(=O)[nH]c2ccccc12	none (no result: GalR3 antagonist)
COc1ccc(COc2ccccc2C(=O)NCc2ccccc2)cc1F	CHO parental Ca 34
CC(C)(C)S(=O)N1C[C@@H]2CC(=O)C(CCO)=C2[C@H]1CCO (stereo partly drawn)	none (no result: CHO parental Ca, OX1R antag-1, OX1R antag-2, GPR7 antagonist)
COc1ccccc1N1CCN(c2ccc3c(c2)S(=O)(=O)c2cccc(C(=O)NCc4cccc(F)c4)c2C3=O)CC1	none (no result: CHO parental Ca, OX1R antag-1, OX1R antag-2, GPR7 antagonist)
COC(=O)c1ccc(CSc2nnc(C)s2)cc1	none
CCOC(=O)/C(C#N)=C1/C=C(C)NC(c2ccccc2O)=N1	OX1R antag-2 40.5
O=C(N/N=C/c1ccc([N+](=O)[O-])cc1)c1cc2ccccc2o1	none
CC(C)CC(NC(=O)C1CCC(=O)N1)C(=O)NC(CC(C)C)C(=O)N1CCCC1C(N)=O (stereo not drawn)	none
CC(C)C[C@@H]1COc2cccc(N(C)CCO)c2S(=O)(=O)N1	none (no result: CHO parental Ca, OX1R antag-1, OX1R antag-2, GPR7 antagonist)
Cc1ccc(NC(=O)CN(C)C(=O)c2ccccc2Sc2ccccc2C#N)cc1	OX1R antag-2 55 (no result: GPR7 antagonist)
CN(CC(=O)Nc1cccc(S(=O)(=O)N2CCCC2)c1)CC(=O)Nc1ccc(Cl)c(C(F)(F)F)c1	CHO parental Ca 54 (no result: GPR7 antagonist)
COCCn1c(N)c(N(Cc2ccccc2)C(=O)c2ccc(N3CCCC3=O)cc2)c(=O)[nH]c1=O	none (no result: CHO parental Ca, OX1R antag-1, OX1R antag-2, GPR7 antagonist)
O=C(CSc1ncccn1)N/N=C/c1cccc([N+](=O)[O-])c1	OX1R antag-2 72
COc1ccc(C(C)(C)C)cc1NC(=O)CSc1ncn[nH]1	none (no result: CHO parental Ca, OX1R antag-1, OX1R antag-2, GPR7 antagonist)
Cc1ccc(C)c(-n2sc3ccc(F)cc3c2=O)c1	CHO parental Ca 45 (no result: GPR7 antagonist)
Cc1cc(Nc2ccc3c(c2)OCCO3)n2ncnc2n1	GPR7 antagonist 17.4
Nc1ccc2c3c(cccc13)C(=O)N(c1ccccc1)C2=O	none (no result: CHO parental Ca, OX1R antag-1, OX1R antag-2)
OCCN1CCN(C2Cc3cc(Cl)ccc3Sc3ccc(Cl)cc32)CC1 (stereo not drawn) (tested in a mixture with another compound)	none (no result: GalR3 antagonist)
N#Cc1nc(Cc2ccccc2)oc1NCc1ccccc1	none
Cc1ccc2nc3c(cc(C(=O)NCc4ccccc4)c(=N)n3CCCn3ccnc3)c(=O)n2c1	none (no result: CHO parental Ca, OX1R antag-1, OX1R antag-2, GPR7 antagonist)
COC(=O)c1cc2c(C)cc3ccc(C)cn3c-2c1C(=O)OC	none
Cc1ccc(C(=O)Nc2cccc3cccnc23)cc1C	OX1R antag-2 68
CCOc1ccc(N/C(SCc2cccc([N+](=O)[O-])c2)=C(/C#N)C(N)=O)cc1	none
CC(C)C[C@H]1COc2cccc(N3CCCCC3)c2S(=O)(=O)N1	none (no result: CHO parental Ca, OX1R antag-1, OX1R antag-2, GPR7 antagonist)
COC(=O)c1c(S(=O)(=O)NCc2ccccc2)sc(C(=O)O)c1C	none
O=C(Nc1ccccc1C(=O)OCC(=O)N1CCc2ccccc2C1)c1ccco1	OX1R antag-2 80
Cc1nnc(SCC(=O)NC(C)(C)C)n1C1CCCCC1	none
Cc1cc(C)c(O)c(-c2cc(C(=O)Nc3cccnc3)[nH]n2)c1	OX1R antag-2 44
Oc1ccc(N=Nc2ccc3c(c2)OCCO3)c(O)c1	none
CCCCC#Cc1ccc(C(=O)NNC(=O)Nc2ccccc2)o1	CHO parental Ca 35
CCCOc1cc(N(CC)CC)ccc1/C=C(/C#N)c1nc2ccc(C)cc2[nH]1	CHO parental Ca 75.4, OX1R antag-1 117.7
Cc1ccc(S(=O)(=O)Nc2cccc(C(=O)NCC(c3ccc(F)cc3)N3CCOCC3)c2)cc1 (stereo not drawn)	OX1R antag-2 35.6 (no result: GPR7 antagonist)
Cc1ccc(CC(=O)Nc2ncc([N+](=O)[O-])s2)cc1	OX1R antag-2 40.4
CN(C)Cc1c(C(C)(C)O)[nH]c2cc(C(F)(F)F)ccc12	none (no result: CHO parental Ca, OX1R antag-1, OX1R antag-2, GPR7 antagonist)
O=C(CSc1nn(-c2ccccc2)c(=S)s1)Nn1cnnc1	none
C1=C(c2ccc(-c3ccccc3)cc2)Nc2ncnn2C1c1ccco1 (stereo not drawn)	GPR7 antagonist 25.6 (no result: CHO parental Ca, OX1R antag-1, OX1R antag-2)
CC(C)Nc1nc(NC(C)C)nc(N(C)N)n1	CHO parental Ca 100
Cc1cccc(OCC(=O)NNc2c3ccccc3nc3ccccc23)c1	OX1R antag-2 41
Cc1cccc(C)c1NC(=O)C1(N2C(=O)CC2c2ccccc2)CCCCC1 (stereo not drawn)	GPR7 antagonist 18.4
CC(C)(C)OC(=O)C[C@@H]1C/C=C\C[C@@H](CC(=O)N[C@@H](CO)Cc2ccccc2)C(=O)N2CCC[C@@H]2COC1=O	none (no result: GPR7 antagonist)
COc1ccc(OC)c(NC(=O)CN(Cc2ccc(F)cc2)C2CCCCC2)c1	CHO parental Ca 45
COc1c(C)cc(C(O)c2ncc(-c3ccc(Cl)cc3)[nH]2)cc1C (stereo not drawn)	none (no result: CHO parental Ca, OX1R antag-1, OX1R antag-2, GPR7 antagonist)
CCN(CC)c1ccc2cc(-c3nnc(-c4ccncc4)o3)c(=O)oc2c1	GPR7 antagonist 41.0 (no result: CHO parental Ca, OX1R antag-1, OX1R antag-2)
Cc1cc(/C=C2\C(=N)N3N=CSC3=NC2=O)c(C)n1Cc1ccccc1	none
COc1ccc(CN(C(=O)CN2C(=O)COc3ccccc32)C2CCCC2)c(OC)c1	OX1R antag-2 58
Cc1c(/C=C/C(=O)c2ccccc2)cnn1C	OX1R antag-2 41.0
